{"source": "paper PMC4036123", "about": "(Cancer chemotherapy and pharmacology, 2014)", "key": {"[1]": {"test_system": "proteasome trypsin-like activity", "assay": "Proteasome-Glo assay in intact MM cells, trypsin-like activity", "type": "cell-based, human", "conditions": "read-out: Trypsin-like IC50, 24 hours incubation", "outline": "(§1)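 MM.1S, MM.1R and RPMI-8226 human myeloma lines were grown in RPMI medium with 10% FBS and antibiotics. Activity was read as luminescence with the Proteasome-Glo kit, following the manufacturer's protocol.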"}, "[2]": {"test_system": "proteasome chymotrypsin-like activity", "assay": "Proteasome-Glo assay in intact MM cells, chymotrypsin-like activity", "type": "cell-based, human", "conditions": "read-out: Chymotrypsin-like IC50, 24 hours incubation", "outline": "as §1"}, "U266 cells": {"test_system": "U266 cells", "assay": "Cellular proliferation assay", "type": "cell-based", "conditions": "Homo sapiens, U-266, 48 h, read-out: IC50 (cell viability)"}, "MM.1S cells": {"test_system": "MM.1S cells", "assay": "In vitro cell invasion assay", "type": "cell-based, human", "conditions": "MM.1S cells pretreated at IC50 value, Matrigel invasion chamber"}, "RPMI-8226 cells": {"test_system": "RPMI-8226 cells", "assay": "Cellular proliferation assay", "type": "cell-based", "conditions": "Homo sapiens, RPMI-8226, 48 h, read-out: IC50 (cell viability)"}}, "note": "Read-outs that look alike come from different tables or passages of the source."}
{"molecule": "CC(C)C[C@H](NC(=O)[C@H](Cc1ccccc1)NC(=O)c1cnccn1)B(O)O", "note": "[Bortezomib]", "values": [{"measurement": "IC50", "setting": "[1]; MM1R cell line", "result": "> 18", "unit": "nM"}, {"measurement": "IC50", "setting": "[1]; MM1S cell line", "result": "> 18", "unit": "nM"}, {"measurement": "IC50", "setting": "[1]; RPMI822G cell line", "result": "> 18", "unit": "nM"}, {"measurement": "IC50", "setting": "[1]; U266 cell line", "result": "> 18", "unit": "nM"}, {"measurement": "IC50", "setting": "[2]; MM1R cell line", "result": "[…]"}, {"measurement": "IC50", "setting": "[2]; MM1S cell line", "result": "[…]"}, {"measurement": "IC50", "setting": "[2]; RPMI822G cell line", "result": "[…]"}, {"measurement": "IC50", "setting": "[2]; U266 cell line", "result": "[…]"}, {"measurement": "IC50", "setting": "U266 cells", "result": 13.5, "unit": "nM"}, {"measurement": "inhibition of invasiveness compared to control", "setting": "MM.1S cells", "result": 37.42, "unit": "%"}, {"measurement": "IC50", "setting": "RPMI-8226 cells", "result": "[…]"}]}
